Activity calls are given as the source filed them. The rule behind the calls is not given here.
Key:
[1] = Cytotoxicity against HEK293 cells assessed as reduction in cell viability after 24 hrs by MTT assay; assay type: functional, cell-based; details: Homo sapiens, HEK293, 24 h
Procedure, shortened: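 HEK293 (HPA Culture Collections) monolayers in DMEM with 10% FBS and 1% penicillin–streptomycin, 37 °C, humidified 5% CO2. Compound dissolved in DMSO, then diluted in culture medium. Antiproliferative read-out by MTT tetrazolium reduction to formazan. Etoposide run as positive control. IC50 determined.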

[2] = test system: HEK293; assay: Induction of apoptosis in HEK293 cells assessed as early apoptotic cells at 0.19 uM after 24 hrs by Annexin V/propidium iodide-dual staining based FACS analysis (reference value: 2.04%); assay type: functional, Homo sapiens
[3] = target: T1, DNA topoisomerase 1 (Homo sapiens) (UniProt P11387); assay: Inhibition of human Top1 using pHOT as substrate assessed as suppression of relaxation of DNA supercoil at >50 uM after 30 mins by ethidium bromide-based agarose gel electrophoresis
T1 sequence (whole entry): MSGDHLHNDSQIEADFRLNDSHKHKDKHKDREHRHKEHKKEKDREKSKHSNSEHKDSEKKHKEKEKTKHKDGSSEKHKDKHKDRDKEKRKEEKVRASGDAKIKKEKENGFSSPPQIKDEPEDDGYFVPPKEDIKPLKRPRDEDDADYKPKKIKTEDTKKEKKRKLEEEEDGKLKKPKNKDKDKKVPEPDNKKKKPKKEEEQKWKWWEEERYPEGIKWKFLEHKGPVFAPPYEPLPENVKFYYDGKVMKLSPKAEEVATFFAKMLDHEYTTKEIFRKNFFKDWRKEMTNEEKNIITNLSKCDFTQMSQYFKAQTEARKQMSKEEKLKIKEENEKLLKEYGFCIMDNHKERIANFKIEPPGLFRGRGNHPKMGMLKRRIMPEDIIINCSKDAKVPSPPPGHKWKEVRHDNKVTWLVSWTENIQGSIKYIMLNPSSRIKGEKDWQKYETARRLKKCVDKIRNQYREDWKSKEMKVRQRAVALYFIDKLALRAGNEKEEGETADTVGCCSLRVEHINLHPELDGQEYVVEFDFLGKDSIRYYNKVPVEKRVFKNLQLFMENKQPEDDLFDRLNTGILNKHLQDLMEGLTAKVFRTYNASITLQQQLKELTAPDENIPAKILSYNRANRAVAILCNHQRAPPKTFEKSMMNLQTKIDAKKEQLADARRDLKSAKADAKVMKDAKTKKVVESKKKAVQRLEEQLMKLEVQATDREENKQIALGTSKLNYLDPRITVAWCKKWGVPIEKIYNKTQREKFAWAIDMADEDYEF

[4] = target: DNA topoisomerase 2-alpha (Homo sapiens) (UniProt P11388); assay: Inhibition of human Top2alpha using pHOT as substrate assessed as suppression of relaxation of DNA supercoil at >1 uM after 30 mins administered prior to enzyme addition by ethidium bromide-based agarose gel electrophoresis
DNA topoisomerase 2-alpha (Homo sapiens), sequence (P11388 whole entry): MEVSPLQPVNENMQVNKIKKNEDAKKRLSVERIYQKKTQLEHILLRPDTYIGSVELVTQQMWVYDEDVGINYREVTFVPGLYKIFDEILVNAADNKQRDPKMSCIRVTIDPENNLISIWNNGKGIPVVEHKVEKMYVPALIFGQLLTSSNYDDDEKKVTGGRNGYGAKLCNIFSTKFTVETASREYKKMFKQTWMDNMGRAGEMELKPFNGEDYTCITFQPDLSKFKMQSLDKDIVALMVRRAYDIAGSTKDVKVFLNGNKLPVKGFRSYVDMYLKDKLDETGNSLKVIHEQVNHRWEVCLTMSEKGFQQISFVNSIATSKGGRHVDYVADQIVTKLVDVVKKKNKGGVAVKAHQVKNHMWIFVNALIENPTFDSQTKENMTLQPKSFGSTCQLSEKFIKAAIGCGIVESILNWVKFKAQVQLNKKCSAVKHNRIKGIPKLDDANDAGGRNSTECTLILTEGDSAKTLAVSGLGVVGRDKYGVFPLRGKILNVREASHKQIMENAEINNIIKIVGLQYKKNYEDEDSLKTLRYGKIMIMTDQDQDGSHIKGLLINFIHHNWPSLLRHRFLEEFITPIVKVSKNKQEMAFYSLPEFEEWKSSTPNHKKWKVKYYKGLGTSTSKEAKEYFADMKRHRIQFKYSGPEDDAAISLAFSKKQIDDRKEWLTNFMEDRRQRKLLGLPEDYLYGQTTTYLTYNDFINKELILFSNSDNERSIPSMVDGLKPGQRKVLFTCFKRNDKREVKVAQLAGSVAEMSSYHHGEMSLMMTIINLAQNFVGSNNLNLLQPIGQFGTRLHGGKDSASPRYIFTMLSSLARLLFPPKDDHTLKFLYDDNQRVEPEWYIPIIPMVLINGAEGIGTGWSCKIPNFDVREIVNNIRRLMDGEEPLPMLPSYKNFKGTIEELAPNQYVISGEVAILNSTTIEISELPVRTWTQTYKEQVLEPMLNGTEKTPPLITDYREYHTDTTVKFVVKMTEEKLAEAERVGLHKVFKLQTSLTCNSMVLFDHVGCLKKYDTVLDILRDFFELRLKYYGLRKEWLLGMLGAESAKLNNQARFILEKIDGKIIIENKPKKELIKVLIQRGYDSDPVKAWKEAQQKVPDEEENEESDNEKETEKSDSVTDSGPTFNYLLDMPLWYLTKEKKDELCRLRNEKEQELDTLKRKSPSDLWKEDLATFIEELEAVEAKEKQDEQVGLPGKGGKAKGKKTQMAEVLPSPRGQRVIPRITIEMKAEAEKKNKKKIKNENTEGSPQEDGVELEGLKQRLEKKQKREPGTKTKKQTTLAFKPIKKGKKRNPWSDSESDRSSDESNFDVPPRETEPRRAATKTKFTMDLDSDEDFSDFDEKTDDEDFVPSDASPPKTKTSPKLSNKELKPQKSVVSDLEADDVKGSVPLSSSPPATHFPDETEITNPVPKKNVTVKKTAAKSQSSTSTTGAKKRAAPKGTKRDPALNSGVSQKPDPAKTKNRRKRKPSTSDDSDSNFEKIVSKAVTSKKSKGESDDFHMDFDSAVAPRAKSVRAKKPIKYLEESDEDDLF

[5] = test system: HEK293; assay: Induction of apoptosis in HEK293 cells assessed as necrotic cells at 0.19 uM after 24 hrs by Annexin V/propidium iodide-dual staining based FACS analysis (reference value: 3.35%); assay type: functional, Homo sapiens
[6] = test system: HEK293; assay: Induction of apoptosis in HEK293 cells assessed as early apoptotic cells at 0.48 uM after 24 hrs by Annexin V/propidium iodide-dual staining based FACS analysis (reference value: 2.04%); assay type: functional, Homo sapiens
[7] = test system: HEK293; assay: Induction of apoptosis in HEK293 cells assessed as necrotic cells at 0.48 uM after 24 hrs by Annexin V/propidium iodide-dual staining based FACS analysis (reference value: 3.35%); assay type: functional, Homo sapiens
[8] = test system: HEK293; assay: Induction of apoptosis in HEK293 cells assessed as late apoptotic cells at 0.19 uM after 24 hrs by Annexin V/propidium iodide-dual staining based FACS analysis (reference value: 4.30%); assay type: functional, Homo sapiens
[9] = test system: HEK293; assay: Induction of apoptosis in HEK293 cells assessed as early apoptotic cells at 0.1 uM after 24 hrs by Annexin V/propidium iodide-dual staining based FACS analysis (reference value: 2.04%); assay type: functional, Homo sapiens
[10] = test system: HEK293; assay: Induction of apoptosis in HEK293 cells assessed as late apoptotic cells at 0.48 uM after 24 hrs by Annexin V/propidium iodide-dual staining based FACS analysis (reference value: 4.30%); assay type: functional, Homo sapiens
[11] = test system: HEK293; assay: Induction of apoptosis in HEK293 cells assessed as late apoptotic cells at 0.1 uM after 24 hrs by Annexin V/propidium iodide-dual staining based FACS analysis (reference value: 4.30%); assay type: functional, Homo sapiens
[12] = test system: HEK293; assay: Induction of apoptosis in HEK293 cells assessed as viable cells at 0.19 uM after 24 hrs by Annexin V/propidium iodide-dual staining based FACS analysis (reference value: 90.31%); assay type: functional; details: Homo sapiens, HEK293, 24 h; read-out: Activity
[13] = test system: HEK293; assay: Induction of apoptosis in HEK293 cells assessed as viable cells at 0.48 uM after 24 hrs by Annexin V/propidium iodide-dual staining based FACS analysis (reference value: 90.31%); assay type: functional; details: Homo sapiens, HEK293, 24 h; read-out: Activity
[14] = test system: HEK293; assay: Induction of apoptosis in HEK293 cells after 24 hrs by Annexin V/propidium iodide-dual staining based FACS analysis; assay type: functional, cell-based; details: Homo sapiens
[15] = test system: HEK293; assay: Induction of apoptosis in HEK293 cells assessed as necrotic cells at 0.1 uM after 24 hrs by Annexin V/propidium iodide-dual staining based FACS analysis (reference value: 3.35%); assay type: functional, Homo sapiens
[16] = test system: HEK293; assay: Induction of apoptosis in HEK293 cells assessed as viable cells at 0.1 uM after 24 hrs by Annexin V/propidium iodide-dual staining based FACS analysis (reference value: 90.31%); assay type: functional; details: Homo sapiens, HEK293, 24 h; read-out: Activity

Structure (SMILES)	IC50 [1]	Activity [2]	inhibition [3]	inhibition [4]	Activity [5]	Activity [6]	Activity [7]	Activity [8]	Activity [9]	Activity [10]	Activity [11]	viability at 0.19 µM [12]	viability at 0.48 µM [13]	Activity [14]	Activity [15]	viability at 0.1 µM [16]
COc1cc([C@@H]2c3cc4c(cc3[C@@H](O[C@@H]3O[C@@H]5CO[C@@H](C)O[C@H]5[C@H](O)[C@H]3O)[C@H]3COC(=O)[C@H]23)OCO4)cc(OC)c1O [ETOPOSIDE]	600 nM	–	–	–	–	–	–	–	–	–	–	–	–	–	–	–
CCCCCCCCCCCC/C=C\CC/C=C\CCCCCCCCCCCCC1=C[C@H](C)OC1=O	390 nM	10.49%	Active	Active	6.7%	16.14%	7.91%	15.3%	5.31%	27.32%	8.09%	67.5%	48.6%	Dose-dependent effect	4.3%	82.3%
